A selection: hits, their analogues and other compounds. The true share with any hit is near 2.9%.
SENP1 FRET inh: inhibitors of human SENP1 SUMO protease catalytic domain. AID 624204. Q9P0U3. actives 0.21% (n = 360,000). inhibition, % at 10 µM. recombinant SENP1 catalytic domain, CyPet-SUMO1-YPet FRET cleavage;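 active = inhibition at least 30% at 10 µM, raw YFP signal under a set limit, fluorescence ratio 0.5 to 1.5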;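 note: 0% = enzyme with DMSO and 100% = no enzyme wells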
Target sequence (Q9P0U3 419-644 limits assumed): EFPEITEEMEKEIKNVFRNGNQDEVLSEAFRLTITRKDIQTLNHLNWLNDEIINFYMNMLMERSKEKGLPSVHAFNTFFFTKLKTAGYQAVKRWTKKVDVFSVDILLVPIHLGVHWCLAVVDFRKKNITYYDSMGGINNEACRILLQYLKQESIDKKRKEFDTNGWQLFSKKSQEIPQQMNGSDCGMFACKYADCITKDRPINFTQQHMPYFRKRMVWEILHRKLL
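system = hSENP1 catalytic domain, recombinant | reagent = SFCypet-SUMO1-SFYpet substrate at 25 nM | doses = one dose per compound, 10 µM, 0.5% DMSO | incubation = enzyme reaction for 50 min at room temperature, dark | measured by = FRET, CFP and YFP emission | controls = no-enzyme low, enzyme-DMSO high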
SENP6 block: SENP6 protease inhibition; Q9GZR1; Recombinant SENP6 catalytic domain, aminoluciferin luminescence; inhibition, % at 10 µM; actives 1.8% (n = 330,000); AID 2599;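 active = inhibition above about 50% at the single tested dose, limit read from the data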;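 note: plate controls were DMSO wells with enzyme for no effect and DMSO wells lacking enzyme for full effect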
SENP7 inh: SENP7 protease inhibition; Q9BQF6; recombinant SENP7, Z-RLRGG-aminoluciferin luminescence, 40 min; inhibition, % at 5 µM; actives 1.5% (n = 330,000); AID 434973;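 active = inhibition above about 50% at the single test dose, limit read from the data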;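 note: plate controls were DMSO with enzyme for no effect and no enzyme buffer wells for full effect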
Apaf1 inhib: human Apaf-1 inhibition; actives 0.71% (n = 330,000); reconstituted apoptosome caspase-3 activity, DEVD-Rh110 fluorescence; O14727; inhibition, % at 20 µM; active = inhibition of at least 40% at 20 µM;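 note: plate controls were DMSO wells for no effect and DEVD-CHO caspase inhibitor wells for full effect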
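detection = Rh110 fluorescence intensity | test system = biochemical Apaf-1 apoptosome reconstitution | also added = cytochrome c and DEVD-Rh110 substrate | schedule = 30 min plus 50 min, RT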
SENP8 block-1: SENP8 protease inhibition; actives 1.2% (n = 330,000); purified SENP8, Z-RLRGG-aminoluciferin cleavage, luminescence; inhibition, % at 10 µM; Q96LD8; in the data active = inhibition above about 50%
Target sequence (Q96LD8 whole entry, looked up): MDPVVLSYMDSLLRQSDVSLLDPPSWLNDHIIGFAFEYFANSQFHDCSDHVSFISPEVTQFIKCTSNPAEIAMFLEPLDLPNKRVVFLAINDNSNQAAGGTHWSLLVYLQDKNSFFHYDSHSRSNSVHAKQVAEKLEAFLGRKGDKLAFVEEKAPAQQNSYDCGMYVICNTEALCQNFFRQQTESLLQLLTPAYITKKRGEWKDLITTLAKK
SENP8 block-2: inhibitors of human SENP8 protease; Q96LD8; recombinant SENP8, Nedd8 substrate fluorescence; inhibition, % at 20 µM; actives 0.64% (n = 360,000); AID 602440; in the data active = inhibition mostly above about 40%, no sharp cut-off; inactive = mostly below about 27%
SENP8 confirm: human SENP8 inhibition, confirmed; actives 40% (n = 6,200); shares compounds with SENP7 inh; AID 488912; Recombinant SENP8, Z-RLRGG-aminoluciferin luminescence, 60 min; inhibition, % at 12.5 µM;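 active = mean inhibition across replicates above about 50%, limit read from the data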
SENP6 confirm: confirmation of human SENP6 protease inhibitors; shares compounds with SENP7 inh; recombinant SENP6, Z-RLRGG-aminoluciferin luminescence; inhibition, % at 12.5 µM; actives 58% (n = 6,200)
SENP7 confirm: human SENP7 inhibition, confirmed. shares compounds with SENP7 inh. recombinant SENP7, Z-RLRGG-aminoluciferin luminescence, 40 min. inhibition, % at 12.5 µM. actives 69% (n = 6,200). AID 488917
Casp3 SENP sel: inhibits human caspase-3 in SENP selectivity test | inhibition, % at 12.5 µM | shares compounds with SENP7 inh | purified caspase-3, Z-DEVD-aminoluciferin luminescence, 60 min | actives 60% (n = 6,200);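 active = mean inhibition above about 50%, limit read from the data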;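 note: plate controls were enzyme with DMSO for no effect and wells without caspase-3 for full effect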
SENP luc ctr: luminescence interference (SENP counter-screen) | inhibition, % at 12.5 µM | shares compounds with SENP7 inh | Pre-incubated SENP8/Z-RLRGG-aminoluciferin, luciferase luminescence interference | actives 39% (n = 6,200);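 active = mean inhibition above about 50% when retested at one dose, limit read from the data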;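 note: plate controls were DMSO wells with completed reaction for no effect and substrate without enzyme for full effect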
Starred values were filed as active, the others as inactive; i = inactive; · = not tested or not shown.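 Rule for the calls, unless noted: active = mean inhibition above about 50% in the one-dose retest (limit read from the data); inactive = the rest.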

SMILES	SENP1 FRET inh	SENP6 block	SENP7 inh	Apaf1 inhib	SENP8 block-1	SENP8 block-2	SENP8 confirm	SENP6 confirm	SENP7 confirm	Casp3 SENP sel	SENP luc ctr
CCCc1ccc(-c2ccc(C(=O)O)cc2)nc1	1	69*	67*	-14	59*	7	70*	66*	90*	73*	70*
CCN(CC)S(=O)(=O)c1cccc(-c2nc3n(n2)Cc2ccccc2-3)c1	1	-13	8	-11	-18	25	·	·	·	·	·
CC(=O)NN1C(=O)/C(=C\c2ccc(O)cc2)SC1=S	55*	69*	54*	-7	60*	16	63*	61*	85*	82*	74*
Cc1cc(C(=O)Nc2ccc(Cl)cc2)c(C)n1-c1ccccc1	-14	93*	91*	4	89*	7	91*	98*	102*	88*	30
CCCN(Cc1cc(=O)[nH]c2ccccc12)C(=O)CC	0	98*	4	-5	-7	-29	5	3	-6	-4	-10
Cc1ccc(S(=O)(=O)n2nccc2-c2c(-c3ccccc3)noc2C)cc1	4	-10	-9	13	-13	8	·	·	·	·	·
CCCCCCn1c2c(c(=N)c3c1CCC3)CCC2	0	-1	-1	1	4	14	·	·	·	·	·
Cc1ccc(-c2ccc(/C=C3\C(=O)ON=C3c3ccccc3)o2)c([N+](=O)[O-])c1	2	10	-1	-17	11	20	·	·	·	·	·
COc1cc(C(=O)Nc2scc(-c3ccc(Br)cc3)c2C(=O)O)cc(OC)c1OC	0	7	5	16	9	-151	·	·	·	·	·
O=C(O)c1cc(N/N=C/c2ccc3c(c2)OCCO3)ccc1Cl	0	·	·	·	·	-69	·	·	·	·	·
CCCc1nn(C)c(C(=O)Nc2ccc3ccccc3c2)c1Cl	-1	52*	37	0	29	15	-3	1	13	11	-1
Clc1ccc(/C=N/NC(=Nc2ccccc2)c2ccccn2)c(Cl)c1	2	-18	-5	9	-13	30	·	·	·	·	·
C[C@H](CO)N1C[C@H](C)[C@@H](CN(C)S(=O)(=O)c2ccc(-n3cccn3)cc2)OCc2cnnn2CCCC1=O	2	·	·	·	·	0	·	·	·	·	·
CSc1ccccc1C(=O)Nc1ccc(C)c(C)c1	2	65*	68*	4	39	-2	54*	52*	84*	74*	70*
Nc1c(-c2ccccc2)cnn1-c1ccc(C(=O)O)cc1	1	-1	53*	-14	27	5	45	41	76*	66*	60*
O=C(CCC1CCCC1)c1c(O)c2ccccc2oc1=O	0	71*	4	4	46	4	68*	68*	85*	70*	39
O=C(Cc1ccc(Cl)c(Cl)c1)OCC(=O)c1ccc[nH]1	-2	-7	-7	26	-12	-36	·	·	·	·	·
CCc1ccc(/C=N\NC(=O)c2ccc(Br)o2)s1	3	55*	31	-3	15	-26	41	37	76*	67*	54*
O=C(O)c1cccc(NC(=O)c2cccc(S(=O)(=O)N3CCCCC3)c2)c1	3	77*	78*	-20	64*	9	79*	77*	94*	42	66*
CCSc1nsc(NC(=O)Nc2ccccc2Cl)n1	1	·	·	·	·	4	·	·	·	·	·
Cc1ncc(C(O)c2ccccc2)n1Cc1ccccc1 (centres undefined)	0	·	·	·	·	14	·	·	·	·	·
N#Cc1c(/N=C/c2cccnc2)sc2c1CCCC2	-1	55*	-10	14	35	32	57*	56*	67*	28	56*
CCc1nnc(NC(=O)CCc2ccccc2OC)s1	0	4	3	6	-5	6	·	·	·	·	·
COc1cc(NCC(=O)Nc2cccc(S(=O)(=O)N3CCCCC3)c2)cc(OC)c1OC	2	-1	-14	11	-5	-14	·	·	·	·	·
N/C(=N\OC(=O)c1ccc2ccccc2c1)c1ccccn1	3	94*	101*	13	96*	-20	95*	97*	102*	98*	27
SMILES	SENP1 FRET inh	SENP6 block	SENP7 inh	Apaf1 inhib	SENP8 block-1	SENP8 block-2	SENP8 confirm	SENP6 confirm	SENP7 confirm	Casp3 SENP sel	SENP luc ctr
C/C(=N\Nc1cccc2cccnc12)c1ccccc1O	-5	82*	88*	6	77*	-6	7	18	22	25	3
O=C(O)/C(=C\c1ccc(-c2ccccc2[N+](=O)[O-])o1)c1ccccc1	1	58*	0	0	48	2	60*	66*	74*	59*	54*
Oc1ccc(Cl)cc1-c1cc(-c2ccccc2)n[nH]1	1	21	3	20	8	6	·	·	·	·	·
Cc1cccc(N=C2NC(=O)/C(=C/c3cccs3)S2)c1	3	52*	7	9	7	-8	6	16	23	16	6
COc1ccc(-c2cc(C(=O)Nc3cccc(Cl)c3)no2)cc1	0	15	78*	-3	18	8	-21	-12	-4	11	-5
Fc1cccc2sc(Nc3nc4cc5c(cc4s3)OCO5)nc12	-39	7	53*	2	-8	-449	-6	-10	2	5	-5
O=C(O)c1ccc(-c2nc3scc(-c4ccccc4)c3c(=O)[nH]2)cc1	11	61*	25	0	32	-405	38	30	62*	23	18

Screening results (PubChem BioAssay)
